According to ChEMBL document CHEMBL5113395, “Azetidin-2-one-based small molecules as dual hHDAC6/HDAC8 inhibitors: Investigation of their mechanism of action and impact of dual inhibition profile on cell viability” (Eur J Med Chem, 2022):
pIC50: −log10 of the molar value. The source made the active and inactive calls. The rule behind the calls is not given here.

Experiments:
[1] = biological target: T1, Histone deacetylase 1 (Homo sapiens, UniProt Q13547); assay: Inhibition of recombinant human full length C-terminal FLAG/His-tagged HDAC1 expressed in Sf9 insect cells using ZMAL (Z-(Ac)Lys-AMC as substrate measured after 90 mins by fluorescence plate reader analysis
[2] = Cytotoxicity against mouse NIH3T3 cells assessed as inhibition of cell growth by neutral red uptake assay
[3] = biological target: T2, Protein deacetylase HDAC6 (Homo sapiens, UniProt Q9UBN7); assay: Inhibition of recombinant human full length N-terminal GST-tagged HDAC6 expressed in Sf9 cells using ZMAL (Z-(Ac)Lys-AMC as substrate measured after 90 mins by fluorescence plate reader analysis
T2 sequence (Q9UBN7 whole entry): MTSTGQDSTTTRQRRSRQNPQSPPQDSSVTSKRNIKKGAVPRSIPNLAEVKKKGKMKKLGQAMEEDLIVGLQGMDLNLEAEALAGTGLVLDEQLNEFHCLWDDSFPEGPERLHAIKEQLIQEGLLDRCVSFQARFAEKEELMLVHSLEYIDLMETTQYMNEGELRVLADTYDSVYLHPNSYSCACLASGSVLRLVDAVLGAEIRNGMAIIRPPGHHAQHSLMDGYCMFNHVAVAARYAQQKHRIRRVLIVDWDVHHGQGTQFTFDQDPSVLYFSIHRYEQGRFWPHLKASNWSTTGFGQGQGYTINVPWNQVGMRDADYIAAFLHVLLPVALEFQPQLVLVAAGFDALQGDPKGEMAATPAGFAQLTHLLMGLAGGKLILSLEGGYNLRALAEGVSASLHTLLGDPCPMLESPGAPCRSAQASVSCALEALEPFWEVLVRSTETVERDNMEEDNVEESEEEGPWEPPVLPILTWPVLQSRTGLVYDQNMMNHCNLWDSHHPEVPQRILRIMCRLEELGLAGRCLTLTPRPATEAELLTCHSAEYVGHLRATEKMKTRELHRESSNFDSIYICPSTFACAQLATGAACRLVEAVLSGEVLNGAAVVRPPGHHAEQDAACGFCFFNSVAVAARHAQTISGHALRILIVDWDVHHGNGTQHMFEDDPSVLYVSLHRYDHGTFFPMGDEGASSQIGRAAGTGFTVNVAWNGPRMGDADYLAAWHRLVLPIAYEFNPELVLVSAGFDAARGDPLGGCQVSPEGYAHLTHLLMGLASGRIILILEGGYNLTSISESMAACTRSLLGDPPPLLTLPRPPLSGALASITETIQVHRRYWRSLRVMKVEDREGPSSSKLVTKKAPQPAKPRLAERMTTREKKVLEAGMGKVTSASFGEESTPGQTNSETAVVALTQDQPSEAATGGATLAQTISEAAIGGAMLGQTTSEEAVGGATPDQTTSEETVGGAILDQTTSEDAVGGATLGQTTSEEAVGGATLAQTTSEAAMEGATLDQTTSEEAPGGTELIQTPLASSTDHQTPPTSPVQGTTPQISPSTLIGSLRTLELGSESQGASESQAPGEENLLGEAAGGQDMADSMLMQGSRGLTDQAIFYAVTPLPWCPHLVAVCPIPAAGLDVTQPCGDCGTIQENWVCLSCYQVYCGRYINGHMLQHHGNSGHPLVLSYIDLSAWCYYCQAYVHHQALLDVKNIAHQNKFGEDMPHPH

[4] = biological target: T1, Histone deacetylase 1; assay: Inhibition of recombinant human full length C-terminal FLAG/His-tagged HDAC1 expressed in Sf9 insect cells using ZMAL (Z-(Ac)Lys-AMC as substrate at 1 uM measured after 90 mins by fluorescence plate reader analysis relative to control
[5] = biological target: T1, Histone deacetylase 1; assay: Inhibition of recombinant human full length C-terminal FLAG/His-tagged HDAC1 expressed in Sf9 insect cells using ZMAL (Z-(Ac)Lys-AMC as substrate at 10 uM measured after 90 mins by fluorescence plate reader analysis relative to control
[6] = biological target: T1, Histone deacetylase 1; assay: Inhibition of recombinant human full length C-terminal FLAG/His-tagged HDAC1 expressed in Sf9 insect cells using ZMAL (Z-(Ac)Lys-AMC as substrate at 50 uM measured after 90 mins by fluorescence plate reader analysis relative to control
[7] = test system: HCT-116; assay: Antiproliferation activity against human HCT-116 cells assessed as reduction in cell viability at 5 to 50 uM measured after 48 hrs by MTT assay; format: functional, cell-based; settings: dose 5-50 µM
How it was run: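 HCT116 cells in DMEM with 10% heat-inactivated FBS were seeded at 3×10^4 cells/well and treated in triplicate at 1, 5, 10 and 50 µM for 24 and 48 h. MTT at 0.5 mg/mL was added for 3 h, formazan was dissolved in DMSO, and absorbance was read at 570 nm.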

[8] = test system: U-937; assay: Antiproliferation activity against human U-937 cells assessed as reduction in cell viability at 5 to 50 uM measured after 48 hrs by CCK-8 assay; format: functional, cell-based; settings: dose 5-50 µM
How it was run: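 U937 cells were exposed in triplicate to 1, 5, 10 and 50 µM for 24 and 48 h. CCK-8 (WST-8) reagent was then added, with 3 h further incubation at 37 °C, and absorbance was read at 450 nm to give viability.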

[9] = biological target: T3, Protein deacetylase HDAC6 (Homo sapiens) (UniProt Q9UBN7); assay: Inhibition of recombinant human full length N-terminal GST-tagged HDAC6 expressed in Sf9 cells using ZMAL (Z-(Ac)Lys-AMC as substrate at 1 uM measured after 90 mins by fluorescence plate reader analysis relative to control
T3 sequence (whole entry): T2 sequence (Q9UBN7 whole entry)

[10] = biological target: T3, Protein deacetylase HDAC6 (Homo sapiens); assay: Inhibition of recombinant human full length N-terminal GST-tagged HDAC6 expressed in Sf9 cells using ZMAL (Z-(Ac)Lys-AMC as substrate at 50 uM measured after 90 mins by fluorescence plate reader analysis relative to control
[11] = biological target: T3, Protein deacetylase HDAC6 (Homo sapiens); assay: Inhibition of recombinant human full length N-terminal GST-tagged HDAC6 expressed in Sf9 cells using ZMAL (Z-(Ac)Lys-AMC as substrate at 10 uM measured after 90 mins by fluorescence plate reader analysis relative to control
[12] = biological target: T4, Histone deacetylase 8 (Homo sapiens) (UniProt Q9BY41); assay: Inhibition of recombinant human HDAC8 using FLUOR DE LYS as substrate preincubated for 15 mins followed by substrate addition at 50 uM measured after 1 hrs by fluorescence plate reader analysis relative to control; settings: time 75.0 min
T4 sequence (whole entry): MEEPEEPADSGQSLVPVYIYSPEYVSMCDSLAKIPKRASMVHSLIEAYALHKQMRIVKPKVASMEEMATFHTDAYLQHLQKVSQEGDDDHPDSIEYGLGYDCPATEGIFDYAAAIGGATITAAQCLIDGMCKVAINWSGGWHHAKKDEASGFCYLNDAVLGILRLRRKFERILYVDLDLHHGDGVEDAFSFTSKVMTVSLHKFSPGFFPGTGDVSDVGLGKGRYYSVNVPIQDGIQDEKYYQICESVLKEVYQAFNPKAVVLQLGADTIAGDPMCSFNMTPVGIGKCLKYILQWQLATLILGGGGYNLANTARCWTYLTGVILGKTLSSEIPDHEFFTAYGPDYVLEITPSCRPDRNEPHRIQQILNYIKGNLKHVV
How it was run: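 Kit recombinant human HDAC8 (0.45 U/reaction) was preincubated 15 min with compound (0.5% DMSO; DMSO-only control). Fluor de Lys substrate was then added at 50 µM final and the reaction ran 1 h at 30 °C. It was quenched with 2 µM TSA in Developer II for a further 1 h at 30 °C, and fluorescence read at ex 370/em 450 nm. IC50 came from nonlinear dose–response fitting.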

T1 sequence (Q13547 whole entry): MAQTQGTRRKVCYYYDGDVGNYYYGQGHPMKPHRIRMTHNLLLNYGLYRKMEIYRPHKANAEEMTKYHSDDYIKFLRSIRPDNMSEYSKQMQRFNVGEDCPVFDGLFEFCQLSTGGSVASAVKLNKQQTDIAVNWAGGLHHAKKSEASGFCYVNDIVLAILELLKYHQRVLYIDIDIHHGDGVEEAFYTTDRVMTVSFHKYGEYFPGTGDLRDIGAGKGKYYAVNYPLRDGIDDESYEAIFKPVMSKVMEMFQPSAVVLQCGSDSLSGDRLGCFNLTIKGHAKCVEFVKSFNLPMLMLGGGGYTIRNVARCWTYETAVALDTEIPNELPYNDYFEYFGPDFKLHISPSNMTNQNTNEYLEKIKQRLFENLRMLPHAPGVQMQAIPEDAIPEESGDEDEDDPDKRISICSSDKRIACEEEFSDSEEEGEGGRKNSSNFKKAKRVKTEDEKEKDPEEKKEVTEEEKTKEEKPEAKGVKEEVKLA

Row | pIC50 [1] | pIC50 [3] | inhibition [4] [%] | inhibition [5] [%] | inhibition [6] [%] | SMILES | other results
1 | 5.29 | 6.92 | – | – | – | O=C(NO)c1ccc(CC(=O)N2CCC(N3C(=O)[C@H](c4ccccc4)[C@H]3c3ccccc3)CC2)cc1 (racemic) | CC50 [2]: 48000 nM
2 | – | – | 22.3 | 66.4 | 89.5 | O=C(CCc1ccc(C(=O)N2CCC(N3C(=O)[C@H](c4ccccc4)[C@H]3c3ccccc3)CC2)cc1)NO (racemic) | inhibition [9]: 35.9%; inhibition [10]: 98.4%; inhibition [11]: 85.7%
3 | 5.90 | 6.69 | – | – | – | O=C(NO)c1ccc(NC(=O)N2CCC(N3C(=O)[C@H](c4ccccc4)[C@H]3c3ccccc3)CC2)cc1 (racemic) | –
4 | – | – | 23.6 | 53.3 | 82.7 | O=C(Cc1ccc(NC(=O)N2CCC(N3C(=O)[C@H](c4ccccc4)[C@H]3c3ccccc3)CC2)cc1)NO (racemic) | inhibition [9]: 60.2%; inhibition [10]: 103%; inhibition [11]: 94.2%

Further lines, the molecule ahead of its results:

Row | SMILES | pIC50 [1] | pIC50 [3] | inhibition [4] [%] | inhibition [5] [%] | inhibition [6] [%] | other results
5 | Cc1cccc(C2CC(=O)N2C2CCN(C(=O)NCc3ccc(C(=O)NO)cc3)CC2)c1 (racemic) | 5.51 | 6.40 | – | – | – | CC50 [2]: 100000 nM
6 | O=C(NO)c1ccc(/C=C/C(=O)N2CCC(N3C(=O)[C@H](c4ccccc4)[C@H]3c3ccccc3)CC2)cc1 (racemic) | – | 6.89 | 49.7 | 90.1 | 100 | –
7 | O=C(CCCCCCC(=O)Nc1ccccc1)NO | – | – | – | – | – | Activity [7]: Active; Activity [8]: Active
8 | COc1ccc(Cn2ccc3ccc(C(=O)NO)cc32)cc1 | – | – | – | – | – | Activity [7]: Active; Activity [8]: Active
9 | O=C(NO)c1ccc(CNC(=O)N2CCC(N3C(=O)CC3c3cccc(Cl)c3)CC2)cc1 (racemic) | 4.82 | 6.57 | – | – | – | –
10 | O=C(NO)c1ccc(CCC(=O)N2CCC(N3C(=O)[C@H](c4ccccc4)[C@H]3c3ccccc3)CC2)cc1 (racemic) | – | – | 17.2 | 48.7 | 83.6 | inhibition [9]: 69.7%; inhibition [10]: 102%; inhibition [11]: 97.1%
11 | O=C(/C=C/c1ccc(C(=O)N2CCC(N3C(=O)[C@H](c4ccccc4)[C@H]3c3ccccc3)CC2)cc1)NO (racemic) | – | 6.77 | 61 | 93.4 | 97.3 | –
12 | O=C(NO)c1ccc(COC(=O)N2CCC(N3CC(c4ccccc4)(c4ccccc4)C3=O)CC2)cc1 | 5.39 | 7.73 | – | – | – | inhibition [12]: 13%; CC50 [2]: 80000 nM
